{
  "source": "paper PMC3644855",
  "about": "(Nuclear medicine and biology, 2009)",
  "key": {"[1]": {"assay_type": "in vivo", "conditions": "rat i.v., Radioactivity", "in_short": "(§1)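 Awake male Sprague-Dawley rats (220–260 g, 3 per group) got i.v. 0.5–1 mCi 18F-labelled test compound in 100 μL, containing 1, 11 or 18 nmol unlabelled compound. Killed 5 or 30 min later. Caudate, thalamus, hippocampus, brain stem, cerebellum, cortex and plasma (0.05–0.4 g) weighed and radioactivity-counted. Uptake given as DUR = %ID/g × body weight/100.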"}, "5-HT1A receptor": {"target": "T1, 5-HT1A receptor (Rattus norvegicus, UniProt P19327)", "T1 sequence (P19327 1-422)": "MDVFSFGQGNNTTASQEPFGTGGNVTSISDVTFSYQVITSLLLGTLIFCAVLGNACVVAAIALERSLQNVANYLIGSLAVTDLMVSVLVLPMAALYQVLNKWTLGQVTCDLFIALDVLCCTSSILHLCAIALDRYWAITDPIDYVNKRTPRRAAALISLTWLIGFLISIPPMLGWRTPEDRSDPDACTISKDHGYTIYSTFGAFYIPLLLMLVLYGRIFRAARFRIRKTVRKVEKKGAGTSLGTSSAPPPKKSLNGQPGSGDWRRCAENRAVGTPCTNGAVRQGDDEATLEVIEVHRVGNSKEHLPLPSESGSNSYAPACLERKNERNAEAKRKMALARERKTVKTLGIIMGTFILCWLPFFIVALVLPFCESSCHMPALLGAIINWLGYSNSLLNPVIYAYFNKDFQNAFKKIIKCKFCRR", "test": "Brain tissue specific binding ratio [", "assay_type": "in vivo", "conditions": "rat i.v., Radioactivity", "in_short": "as §1"}},
  "note": "“And” between values parts separate entries of the source, which are not always exact repeats. Equal entries are not always repeated. Where two headings read alike, the source gives them in different places.",
  "data": [
    {"smiles": "COc1ccccc1N1CCN(CCN(C(=O)c2ccc(F)cc2)c2ncccn2)CC1", "note": "[[^18F]FPWAY, 4-Fluoro-N-{2-[4-(2-methoxyphenyl)-1-piperazinyl]ethyl}-N-(2-pyrimidinyl)benzamide]", "values": [
      {"measurement": "DUR Hippocampus", "setting": "[1]; 1 nmol, 5 min", "result": "4.50 %ID/g * body weight/100 and 4.50±0.41 %ID/g * body weight/100"},
      {"measurement": "DUR brain stem", "setting": "[1]; 1 nmol, 5 min", "result": "2.53±0.48", "unit": "%ID/g * body weight/100"},
      {"measurement": "DUR caudate", "setting": "[1]; 1 nmol, 5 min", "result": "2.14±0.27", "unit": "%ID/g * body weight/100"},
      {"measurement": "DUR cerebellum", "setting": "[1]; 1 nmol, 5 min", "result": "1.55±0.24", "unit": "%ID/g * body weight/100"},
      {"measurement": "DUR cortex", "setting": "[1]; 1 nmol, 5 min", "result": "3.75±0.74", "unit": "%ID/g * body weight/100"},
      {"measurement": "DUR thalamus", "setting": "[1]; 1 nmol, 5 min", "result": "2.54±0.43", "unit": "%ID/g * body weight/100"},
      {"measurement": "DUR Hippocampus", "setting": "[1]; 1 nmol, 30 min", "result": "2.34±0.22", "unit": "%ID/g * body weight/100"},
      {"measurement": "DUR brain stem", "setting": "[1]; 1 nmol, 30 min", "result": "0.78±0.08", "unit": "%ID/g * body weight/100"},
      {"measurement": "DUR caudate", "setting": "[1]; 1 nmol, 30 min", "result": "0.56±0.01", "unit": "%ID/g * body weight/100"},
      {"measurement": "DUR cerebellum", "setting": "[1]; 1 nmol, 30 min", "result": "0.36±0.05", "unit": "%ID/g * body weight/100"},
      {"measurement": "DUR cortex", "setting": "[1]; 1 nmol, 30 min", "result": "1.12±0.18", "unit": "%ID/g * body weight/100"},
      {"measurement": "DUR thalamus", "setting": "[1]; 1 nmol, 30 min", "result": "0.84±0.06", "unit": "%ID/g * body weight/100"},
      {"measurement": "DUR Hippocampus", "setting": "[1]; 11 nmol, 30 min", "result": "0.83±0.03", "unit": "%ID/g * body weight/100"},
      {"measurement": "DUR brain stem", "setting": "[1]; 11 nmol, 30 min", "result": "0.37±0.05", "unit": "%ID/g * body weight/100"},
      {"measurement": "DUR caudate", "setting": "[1]; 11 nmol, 30 min", "result": "0.30±0.02", "unit": "%ID/g * body weight/100"},
      {"measurement": "DUR cerebellum", "setting": "[1]; 11 nmol, 30 min", "result": "0.22±0.02", "unit": "%ID/g * body weight/100"},
      {"measurement": "DUR cortex", "setting": "[1]; 11 nmol, 30 min", "result": "0.50±0.04", "unit": "%ID/g * body weight/100"},
      {"measurement": "DUR thalamus", "setting": "[1]; 11 nmol, 30 min", "result": "0.38±0.02", "unit": "%ID/g * body weight/100"},
      {"measurement": "DUR Hippocampus", "setting": "[1]; 18 nmol, 30 min", "result": "0.53±0.02", "unit": "%ID/g * body weight/100"},
      {"measurement": "DUR brain stem", "setting": "[1]; 18 nmol, 30 min", "result": "0.27±0.03", "unit": "%ID/g * body weight/100"},
      {"measurement": "DUR caudate", "setting": "[1]; 18 nmol, 30 min", "result": "0.24±0.04", "unit": "%ID/g * body weight/100"},
      {"measurement": "DUR cerebellum", "setting": "[1]; 18 nmol, 30 min", "result": "0.15±0.01", "unit": "%ID/g * body weight/100"},
      {"measurement": "DUR cortex", "setting": "[1]; 18 nmol, 30 min", "result": "0.41±0.13", "unit": "%ID/g * body weight/100"},
      {"measurement": "DUR thalamus", "setting": "[1]; 18 nmol, 30 min", "result": "0.28±0.02", "unit": "%ID/g * body weight/100"},
      {"measurement": "Specific binding ratio [(DURtissue/DURCb)−1] Hippocampus", "setting": "5-HT1A receptor; 1 nmol, 5 min", "result": "1.95±0.45"},
      {"measurement": "Specific binding ratio [(DURtissue/DURCb)−1] brain stem", "setting": "5-HT1A receptor; 1 nmol, 5 min", "result": "0.63±0.08"},
      {"measurement": "Specific binding ratio [(DURtissue/DURCb)−1] caudate", "setting": "5-HT1A receptor; 1 nmol, 5 min", "result": "0.38±0.06"},
      {"measurement": "Specific binding ratio [(DURtissue/DURCb)−1] cortex", "setting": "5-HT1A receptor; 1 nmol, 5 min", "result": "1.41±0.13"},
      {"measurement": "Specific binding ratio [(DURtissue/DURCb)−1] thalamus", "setting": "5-HT1A receptor; 1 nmol, 5 min", "result": "0.64±0.04"},
      {"measurement": "Specific binding ratio [(DURtissue/DURCb)−1] Hippocampus", "setting": "5-HT1A receptor; 1 nmol, 30 min", "result": "5.38±0.23"},
      {"measurement": "Specific binding ratio [(DURtissue/DURCb)−1] brain stem", "setting": "5-HT1A receptor; 1 nmol, 30 min", "result": "1.12±0.06"},
      {"measurement": "Specific binding ratio [(DURtissue/DURCb)−1] caudate", "setting": "5-HT1A receptor; 1 nmol, 30 min", "result": "0.53±0.17"},
      {"measurement": "Specific binding ratio [(DURtissue/DURCb)−1] cortex", "setting": "5-HT1A receptor; 1 nmol, 30 min", "result": "2.04±0.18"},
      {"measurement": "Specific binding ratio [(DURtissue/DURCb)−1] thalamus", "setting": "5-HT1A receptor; 1 nmol, 30 min", "result": "1.29±0.13"},
      {"measurement": "Specific binding ratio [(DURtissue/DURCb)−1] Hippocampus", "setting": "5-HT1A receptor; 11 nmol, 30 min", "result": "2.72±0.37"},
      {"measurement": "Specific binding ratio [(DURtissue/DURCb)−1] brain stem", "setting": "5-HT1A receptor; 11 nmol, 30 min", "result": "0.68±0.14"},
      {"measurement": "Specific binding ratio [(DURtissue/DURCb)−1] caudate", "setting": "5-HT1A receptor; 11 nmol, 30 min", "result": "0.33±0.06"},
      {"measurement": "Specific binding ratio [(DURtissue/DURCb)−1] cortex", "setting": "5-HT1A receptor; 11 nmol, 30 min", "result": "1.26±0.11"},
      {"measurement": "Specific binding ratio [(DURtissue/DURCb)−1] thalamus", "setting": "5-HT1A receptor; 11 nmol, 30 min", "result": "0.70±0.12"},
      {"measurement": "Specific binding ratio [(DURtissue/DURCb)−1] Hippocampus", "setting": "5-HT1A receptor; 18 nmol, 30 min", "result": "2.57±0.21"},
      {"measurement": "Specific binding ratio [(DURtissue/DURCb)−1] brain stem", "setting": "5-HT1A receptor; 18 nmol, 30 min", "result": "0.85±0.26"},
      {"measurement": "Specific binding ratio [(DURtissue/DURCb)−1] caudate", "setting": "5-HT1A receptor; 18 nmol, 30 min", "result": "0.63±0.34"},
      {"measurement": "Specific binding ratio [(DURtissue/DURCb)−1] cortex", "setting": "5-HT1A receptor; 18 nmol, 30 min", "result": "1.81±0.83"},
      {"measurement": "Specific binding ratio [(DURtissue/DURCb)−1] thalamus", "setting": "5-HT1A receptor; 18 nmol, 30 min", "result": "0.90±0.13"}
    ]}
  ]
}
